Measured values reported in ChEMBL document CHEMBL4334542, “Antimalarial N 1,N 3-Dialkyldioxonaphthoimidazoliums: Synthesis, Biological Activity, and Structure-activity Relationships” (ACS Med Chem Lett, 2020).
The source made the active and inactive calls. No cut-off for these calls is given here.

How the values were obtained:
Plasmodium falciparum [1] = assay: Antimalarial activity against Plasmodium falciparum NF54 late gametocytes transfected with luciferase gene incubated for 48 hrs by luciferase reporter gene assay; format: functional, organism-based; details: NF54, 48 h
Procedure, shortened: (§1)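 Gametocytes of NF54-Pfs16-GFP-Luc, early (>95% stage II/III) or late (>90% stage IV/V); luciferase read-out. IC50 is the concentration giving 50% reduction of luminescence; mean ± SEM of n = 3 independent biological replicates.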

CHO-K1 = assay: Cytotoxicity against CHOK1 cells assessed as reduction in cell viability incubated for 48 hrs by CellTiter 96 aqueous one solution assay; format: cell-based; details: Cricetulus griseus, CHO-K1, 48 h
Procedure, shortened: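 Cell growth measured by a tetrazolium dye assay. IC50 is the concentration reducing growth by 50% relative to untreated cultures; mean ± SD of n = 3 separate determinations.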

[2] = AUC (0 to last) in C57BL/6 mouse at 20 mg/kg, po measured upto 24 hrs by LCMS analysis; format: ADME, organism-based; parameters: dose 20 mg/kg, time 0 - last, route oral; details: in vivo
Plasmodium falciparum [3] = assay: Antimalarial activity against Plasmodium falciparum TM90C2B incubated for 48 hrs by [3H]-hypoxanthine incorporation assay; format: functional, organism-based
[4] = Half life in C57BL/6 mouse at 20 mg/kg, po measured upto 24 hrs by LCMS analysis; format: ADME, organism-based; details: in vivo
[5] = Toxicity in C57BL/6 mouse at 20 mg/kg, po; format: organism-based; details: in vivo
Procedure, shortened: (§2)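 Male C57BL6 mice given one dose, 2 mg/kg iv or 20 mg/kg oral (n=3 per route), checked for signs of distress 24 h after dosing.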

[6] = AUC (0 to last) at steady state in C57BL/6 mouse at 2 mg/kg, iv measured upto […] by LCMS analysis; format: ADME, organism-based; parameters: dose 2 mg/kg, time 0 - last, route intravenous; details: in vivo
[7] = Toxicity in C57BL/6 mouse assessed as distress effect at 2 mg/kg, iv observed upto 24 hrs; format: organism-based; details: in vivo; procedure, shortened: as §2
[8] = Solubility of compound at pH 7.4 measured after 24 hrs; format: physicochemical; details: buffer
Procedure, shortened: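 Water solubility measured at pH 7.4.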

Plasmodium falciparum [9] = assay: Antimalarial activity against Plasmodium falciparum NF54 early gametocytes transfected with luciferase gene incubated for 48 hrs by luciferase reporter gene assay; format: functional, organism-based; details: NF54, 48 h; procedure, shortened: as §1
[10] = Cmax in C57BL/6 mouse at 20 mg/kg, po measured upto 24 hrs by LCMS analysis; format: ADME, organism-based; parameters: dose 20 mg/kg, route oral; details: in vivo
[11] = Half life in C57BL/6 mouse at 2 mg/kg, iv measured upto 24 hrs by LCMS analysis; format: ADME, organism-based; details: in vivo
[12] = Tmax in C57BL/6 mouse at 20 mg/kg, po measured upto 24 hrs by LCMS analysis; format: ADME, organism-based; details: in vivo
Plasmodium falciparum [13] = assay: Antimalarial activity against Plasmodium falciparum 3D7 infected in orally dosed NOD-SCID IL-2Ry deficient mouse assessed as reduction in parasitemia administered on day 3 to 6 and measured on day 7 by TER-119-PE and SYTO-19 dye based flow cytometry; format: functional; details: 3D7, po
Procedure, shortened: (§3)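 Humanized mouse infected with P. falciparum Pf3D7 0087/N9; oral dosing on Days 3–6 at 5 dose levels spanning 1–50 mg/kg. Parasitemia measured each treatment day and on Day 7. ED90 from non-linear fit of log Day-7 parasitemia against oral dose, relative to untreated controls.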

Plasmodium falciparum [14] = assay: Antimalarial activity against Plasmodium falciparum NF54 incubated for 48 hrs by [3H]-hypoxanthine incorporation assay; format: functional, organism-based
[15] = Stability in rat liver microsomes incubated for 45 mins in presence of NADPH by chromatographic analysis; format: ADME, Microsome; details: 0.75 h
[16] = Effective permeability of compound at pH 7.4 measured after 16 hrs PAMPA; format: ADME; details: pH 7.4, 16 h
[17] = Redox cycling activity of the compound […] measured after 45 mins by phenol red reagent based horseradish peroxidase coupled assay
Procedure, shortened: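 Redox cycling EC50 determined by the phenol red horseradish peroxidase assay.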

[18] = Oral bioavailability in C57BL/6 mouse at 20 mg/kg measured upto 24 hrs by LCMS analysis; format: ADME, organism-based; details: in vivo
[19] = Time at which plasma concentration stays above in vitro IC50 for asexual stage of Plasmodium falciparum 3D7 infected in erythrocytes in C57BL/6 mouse at 20 mg/kg, po; format: ADME, organism-based; details: in vivo
[20] = Toxicity in C57BL/6 mouse at 2 mg/kg, iv; format: organism-based; details: in vivo; procedure, shortened: as §2
[21] = Toxicity in C57BL/6 mouse assessed as distress effect at 20 mg/kg, po observed upto 24 hrs; format: organism-based; details: in vivo; procedure, shortened: as §2
Plasmodium falciparum [22] = assay: Antimalarial activity against Plasmodium falciparum K1 incubated for 48 hrs by [3H]-hypoxanthine incorporation assay; format: functional, organism-based
Plasmodium falciparum [23] = assay: Antimalarial activity against asexual stage of Plasmodium falciparum 3D7 infected in erythrocytes assessed as reduction in parasite growth incubated for 48 hrs under hypoxic condition by Hoechst 33342 staining based flow cytometry; format: functional, organism-based; details: 3D7, 48 h
Procedure, shortened: (§4)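 Asexual Dd2 and 3D7 parasites in erythrocytes; DNA content of infected cells measured by Hoechst 33342 staining and FACS. IC50 is the concentration giving 50% of the net fluorescence of untreated control cultures; mean ± SD of n = 3 separate determinations.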

[24] = Volume of distribution in C57BL/6 mouse at 2 mg/kg, iv measured upto 24 hrs by LCMS analysis; format: ADME, organism-based; details: in vivo
Plasmodium falciparum [25] = assay: Antimalarial activity against asexual stage of Plasmodium falciparum W2 assessed as reduction in parasite growth incubated for 96 hrs by SYBR Green I dye-based fluorescence assay; format: functional, organism-based; details: W2, 96 h
Plasmodium falciparum [26] = assay: Antimalarial activity against asexual stage of Plasmodium falciparum NF54 assessed as reduction in parasite growth incubated for 96 hrs by SYBR Green I dye-based fluorescence assay; format: functional, organism-based; details: NF54, 96 h
Procedure, shortened: (§5)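 Asexual NF54, K1 and W2 parasites; proliferation read as SYBR Green I fluorescence. IC50 is the concentration giving 50% of the net SYBR Green I fluorescence of untreated control cultures; mean ± SEM of n = 3 independent biological replicates.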

Plasmodium falciparum [27] = assay: Antimalarial activity against asexual stage of Plasmodium falciparum Dd2 infected in erythrocytes assessed as reduction in parasite growth incubated for 48 hrs under hypoxic condition by Hoechst 33342 staining based flow cytometry; format: functional, organism-based; details: Dd2, 48 h; procedure, shortened: as §4
Plasmodium falciparum [28] = assay: Antimalarial activity against Plasmodium falciparum 3D7 infected in NOD-SCID IL-2Ry deficient mouse assessed as reduction in parasitemia at 50 mg/kg, po administered on day 3 to 6 and measured on day 7 by TER-119-PE and SYTO-19 dye based flow cytometry; format: functional, organism-based; procedure, shortened: as §3
Plasmodium falciparum [29] = assay: Antimalarial activity against asexual stage of Plasmodium falciparum K1 assessed as reduction in parasite growth incubated for 96 hrs by SYBR Green I dye-based fluorescence assay; format: functional, organism-based; details: K1, 96 h; procedure, shortened: as §5

With `Cc1n(C(C)C)c2c([n+]1C(C)C)C(=O)c1ccccc1C2=O.[Br-]` as the molecule, how does the IC50 (Plasmodium falciparum [1]) read?
The IC50 was 653 nM.

And the IC50 (CHO-K1)?
The IC50 was 56700 nM.

What about the AUClast [2] of the same molecule?
Its AUClast is 69 µmol·min/L.

And the IC50 (Plasmodium falciparum [3])?
The IC50 was 1.6 nM.

What about the half-life [4] of the same molecule?
Its half-life is 11.3 h.

What about the Activity [5] of the same molecule?
Its Activity is “Non-Toxic”.

What about the AUClast [6] of the same molecule?
The AUClast was 130 µmol·min/L.

What about the Activity [7] of the same molecule?
The Activity was “Non-Toxic”.

What about the solubility at 24 h [8] of the same molecule?
The solubility at 24 h was over 100 µM.

And the IC50 (Plasmodium falciparum [9])?
The IC50 was 72 nM.

And the Cmax [10]?
The Cmax was 337 nM.

What about the half-life [11] of the same molecule?
The half-life was 1.4 h.

And the Tmax [12]?
Its Tmax is 2 h.

What about the ED90 (Plasmodium falciparum [13]) of the same molecule?
Its ED90 is 34 mg/kg.

What about the IC50 (Plasmodium falciparum [14]) of the same molecule?
The IC50 was 1 nM.

And the Stability [15]?
Its Stability is “Stable”.

And the Peff [16]?
The Peff was “Impermeable”.

What about the Activity [17] of the same molecule?
Its Activity is “Active”.

And the bioavailability [18]?
Its bioavailability is 5%.

What about the Time [19] of the same molecule?
The Time was 24 h.

What about the Activity [20] of the same molecule?
The Activity was “Non-Toxic”.

And the Activity [21]?
The Activity was “Non-Toxic”.

What about the IC50 (Plasmodium falciparum [22]) of the same molecule?
The IC50 was 1.9 nM.

What about the IC50 (Plasmodium falciparum [23]) of the same molecule?
Its IC50 is 6.5 nM.

What about the Vd [24] of the same molecule?
The Vd was 8.3 L/kg.

What about the IC50 (Plasmodium falciparum [25]) of the same molecule?
The IC50 was 2.18 nM.

And the IC50 (Plasmodium falciparum [26])?
The IC50 was 1.43 nM.

And the IC50 (Plasmodium falciparum [27])?
The IC50 was 4.7 nM.

What about the Activity (Plasmodium falciparum [28]) of the same molecule?
Its Activity is “inactive”.

What about the IC50 (Plasmodium falciparum [29]) of the same molecule?
Its IC50 is 2.5 nM.
